How the values were obtained:
[1] = molecular target: T1, Melanocortin receptor 4 (Homo sapiens, UniProt P32245); assay: Intracellular cAMP accumulation in Melanocortin 4 receptor functional assay.
[2] = molecular target: T2, Melanocortin receptor 5 (Homo sapiens, UniProt P33032); assay: Binding affinity against human Melanocortin 5 receptor by gamma-MCH displacement.
Summary of the method: (§1)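 Competition binding on intact HEK293 cells stably expressing the human receptor, seeded 50000 cells/well 48 h earlier. Lysates were gamma-counted. Ki came from competition curves; mean of duplicate experiments in triplicate.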

[3] = molecular target: T2, Melanocortin receptor 5; assay: Intracellular cAMP accumulation in human Melanocortin 5 receptor functional assay.
[4] = molecular target: T1, Melanocortin receptor 4; assay: Binding affinity against Melanocortin 4 receptor by gamma-MCH displacement.; summary of the method: as §1
[5] = molecular target: T3, Melanocortin receptor 3 (Homo sapiens, UniProt P41968); assay: Intracellular cAMP accumulation in human Melanocortin 3 receptor functional assay.
[6] = molecular target: T3, Melanocortin receptor 3; assay: Binding affinity against human Melanocortin 3 receptor by gamma-MCH displacement.; summary of the method: as §1
[7] = molecular target: T2, Melanocortin receptor 5; assay: Agonist activity against human Melanocortin 5 receptor at 10 uM
[8] = molecular target: T3, Melanocortin receptor 3; assay: Agonist activity against human Melanocortin 3 receptor at 10 uM
[9] = molecular target: T1, Melanocortin receptor 4; assay: Agonist activity against human Melanocortin 4 receptor at 10 uM

T1 sequence (P32245 whole entry): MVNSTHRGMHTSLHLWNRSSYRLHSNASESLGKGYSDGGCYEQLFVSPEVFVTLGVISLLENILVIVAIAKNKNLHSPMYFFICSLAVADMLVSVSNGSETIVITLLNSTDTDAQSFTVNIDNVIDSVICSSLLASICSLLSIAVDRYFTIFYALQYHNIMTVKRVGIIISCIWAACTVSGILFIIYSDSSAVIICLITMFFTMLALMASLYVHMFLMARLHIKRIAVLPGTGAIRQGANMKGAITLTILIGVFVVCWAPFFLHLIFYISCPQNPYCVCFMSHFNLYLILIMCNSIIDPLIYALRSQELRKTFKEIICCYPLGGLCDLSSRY
T3 sequence (P41968 whole entry): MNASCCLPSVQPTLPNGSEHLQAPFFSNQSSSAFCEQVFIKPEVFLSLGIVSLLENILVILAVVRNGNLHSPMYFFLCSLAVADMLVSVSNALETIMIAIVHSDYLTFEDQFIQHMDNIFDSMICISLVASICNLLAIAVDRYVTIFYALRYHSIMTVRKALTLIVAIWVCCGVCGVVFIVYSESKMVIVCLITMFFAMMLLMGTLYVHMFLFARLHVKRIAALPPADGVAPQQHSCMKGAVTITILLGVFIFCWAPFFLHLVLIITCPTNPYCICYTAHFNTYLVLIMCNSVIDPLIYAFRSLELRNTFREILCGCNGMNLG
T2 sequence (P33032 whole entry): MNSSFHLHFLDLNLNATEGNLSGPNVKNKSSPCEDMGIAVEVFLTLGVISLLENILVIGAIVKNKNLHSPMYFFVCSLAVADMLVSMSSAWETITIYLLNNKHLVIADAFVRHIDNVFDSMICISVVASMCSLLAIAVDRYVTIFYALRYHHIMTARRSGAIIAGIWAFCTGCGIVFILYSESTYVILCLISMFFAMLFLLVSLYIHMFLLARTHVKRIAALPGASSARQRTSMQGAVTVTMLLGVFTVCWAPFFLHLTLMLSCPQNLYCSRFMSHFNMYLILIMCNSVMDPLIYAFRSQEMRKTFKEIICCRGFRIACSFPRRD

EC50 [1] [nM]	Ki [2] [µM]	EC50 [3] [nM]	Ki [4] [nM]	EC50 [5] [nM]	Ki [6] [nM]	Activity [7] [%]	Activity [8] [%]	Activity [9] [%]	Compound
53	3.3	210	1300	150	1400	40	40	80	CCCC[C@H](NC(=O)[C@@H](NC(=O)[C@@H](N)Cc1ccc(O)cc1)C(C)C)C(=O)NCC(=O)N[C@@](C)(Cc1ccccc1)C(=O)N[C@@H](Cc1ccccc1)C(=O)N[C@@H](CCCN=C(N)N)C(=O)N[C@H](Cc1ccc2ccccc2c1)C(=O)N[C@@H](CC(=O)O)C(=O)N[C@@H](CCCN=C(N)N)C(=O)N[C@@H](Cc1ccccc1)C(=O)NCC(N)=O
–	–	–	–	–	–	100	100	100	CCCC[C@H](NC(=O)[C@@H](NC(=O)[C@@H](N)Cc1ccc(O)cc1)C(C)C)C(=O)N[C@H]1CC(=O)NCCCC[C@H](C(=O)N[C@@H](CCCN=C(N)N)C(=O)N[C@@H](Cc2ccccc2)C(=O)NCC(N)=O)NC(=O)[C@@H](Cc2c[nH]c3ccccc23)NC(=O)[C@H](CCCN=C(N)N)NC(=O)[C@@H](Cc2ccccc2)NC(=O)[C@H](Cc2c[nH]cn2)NC1=O
